Columns and labels:
Type in all cases: functional
MDA-MB-468 [1] = test: Growth inhibition of human MDA-MB-468 cells after 48 hrs by sulforhodamine B assay; conditions: MDA-MB-468, 48 h
Method in brief: (§1)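 NCI-60 panel cells grown in RPMI 1640 with 5% FBS and 2 mM L-glutamine, seeded at 5000–40,000 cells/well and preincubated 24 h. Five 10-fold dilutions (0.001–100 µM) from DMSO stocks were added for 48 h at 37 °C. Adherent cells were fixed with cold TCA (10% final) for 60 min at 4 °C, stained with 0.4% SRB, and read at 515 nm. GI50 was set where 100×(T−T0)/(C−T0)=50.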

RXF 393 = test: Growth inhibition of human RXF393 cells after 48 hrs by sulforhodamine B assay; conditions: RXF 393, 48 h; method in brief: as §1
[2] = Growth inhibition of human Hs 578T cells after 48 hrs by sulforhodamine B assay
Method in brief: (§2)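 NCI-60 screen: cells in RPMI 1640 with 5% FBS and 2 mM glutamine, 5000–40,000 cells/well, preincubated 24 h. Five concentrations (10-fold dilutions; 100 to 0.001 µM) applied for 48 h at 37 °C. TCA fixation, SRB stain, absorbance at 515 nm. Time-zero plates included; GI50 where 100×(T−T0)/(C−T0)=50.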

MDA-MB-468 [3] = test: Growth inhibition of human MDA-MB-468 cells assessed as cell growth at 10 uM after 48 hrs by sulforhodamine B assay; conditions: MDA-MB-468, 48 h, read-out: Activity
Method in brief: (§3)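 Single-dose NCI-60 screen: adherent cells in RPMI 1640 with 5% FBS were exposed to 10 µM for 48 h at 37 °C after a 24 h preincubation. They were fixed in situ with cold TCA (10% final), stained with 0.4% SRB in 1% acetic acid, solubilized in 10 mM Tris base, and read at 515 nm. Percent growth was taken relative to time-zero and control plates.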

IGROV-1 = test: Growth inhibition of human IGROV1 cells after 48 hrs by sulforhodamine B assay; conditions: IGROV-1, 48 h; method in brief: as §2
MOLT-4 = test: Growth inhibition of human MOLT4 cells assessed as cell growth at 10 uM after 48 hrs by sulforhodamine B assay; conditions: MOLT-4, 48 h, read-out: Activity
Method in brief: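 Single 10 µM dose applied to suspension cells in RPMI 1640 with 5% FBS and 2 mM L-glutamine for 48 h at 37 °C. Settled cells were fixed with 80% TCA (16% final), stained with SRB, and read at 515 nm. Percent growth was calculated against time-zero and untreated control optical densities.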

SN12C = test: Growth inhibition of human SN12C cells after 48 hrs by sulforhodamine B assay
Method in brief: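 NCI-60 five-dose screen. Cells were grown in RPMI 1640 with 5% FBS and 2 mM L-glutamine, plated at 5000–40,000 cells/well and incubated 24 h before dosing, with T0 plates TCA-fixed. DMSO stocks were diluted to doses of […] and exposed 48 h at 37 °C, 5% CO2. Cells were fixed with cold TCA (final 10%, 60 min, 4 °C), stained with 0.4% SRB in 1% acetic acid for 10 min, solubilized in 10 mM trizma base and read at 515 nm. GI50 is where 100×(T−T0)/(C−T0)=50.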

MDA-MB-435 [4] = test: Growth inhibition of human MDA-MB-435 cells assessed as cell growth at 10 uM after 48 hrs by sulforhodamine B assay; conditions: MDA-MB-435, 48 h, read-out: Activity; method in brief: as §3
SK-MEL-5 = test: Growth inhibition of human SK-MEL-5 cells after 48 hrs by sulforhodamine B assay; conditions: SK-MEL-5, 48 h; method in brief: as §1
PC-3 = test: Growth inhibition of human PC3 cells assessed as cell growth at 10 uM after 48 hrs by sulforhodamine B assay; conditions: PC-3, 48 h, read-out: Activity; method in brief: as §3
BT-549 = test: Growth inhibition of human BT549 cells assessed as cell growth at 10 uM after 48 hrs by sulforhodamine B assay; conditions: BT-549, 48 h, read-out: Activity
Method in brief: (§4)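 NCI-60 single-dose screen at 10 µM: cells in RPMI 1640 with 5% FBS, preincubated 24 h, then exposed 48 h at 37 °C. TCA fixation (16% final for suspension cells), SRB staining, absorbance 515 nm. Percent growth relative to time-zero and untreated control plates; negative values indicate cell kill.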

OVCAR-5 [5] = test: Growth inhibition of human OVCAR5 cells assessed as cell growth at 10 uM after 48 hrs by sulforhodamine B assay; conditions: OVCAR-5, 48 h, read-out: Activity; method in brief: as §3
COLO 205 = test: Growth inhibition of human COLO205 cells after 48 hrs by sulforhodamine B assay; conditions: COLO 205, 48 h; method in brief: as §2
[6] = Growth inhibition of human Hs 578T cells assessed as cell growth at 10 uM after 48 hrs by sulforhodamine B assay; conditions: read-out: Activity; method in brief: as §4
786-0 = test: Growth inhibition of human 786-0 cells after 48 hrs by sulforhodamine B assay; conditions: 786-0, 48 h; method in brief: as §2
DU-145 = test: Growth inhibition of human DU145 cells assessed as cell growth at 10 uM after 48 hrs by sulforhodamine B assay; conditions: DU-145, 48 h, read-out: Activity; method in brief: as §4
A498 = test: Growth inhibition of human A498 cells after 48 hrs by sulforhodamine B assay; conditions: A498, 48 h; method in brief: as §2
MCF7 = test: Growth inhibition of human MCF7 cells after 48 hrs by sulforhodamine B assay; conditions: MCF7, 48 h; method in brief: as §1
HOP-62 = test: Growth inhibition of human HOP62 cells after 48 hrs by sulforhodamine B assay; conditions: HOP-62, 48 h; method in brief: as §2
OVCAR-5 [7] = test: Growth inhibition of human OVCAR5 cells after 48 hrs by sulforhodamine B assay; conditions: OVCAR-5, 48 h; method in brief: as §1
SF-268 [8] = test: Growth inhibition of human SF268 cells assessed as cell growth at 10 uM after 48 hrs by sulforhodamine B assay; conditions: SF-268, 48 h, read-out: Activity; method in brief: as §3
SF-268 [9] = test: Growth inhibition of human SF268 cells after 48 hrs by sulforhodamine B assay; conditions: SF-268, 48 h; method in brief: as §1
SW-620 = test: Growth inhibition of human SW620 cells assessed as cell growth at 10 uM after 48 hrs by sulforhodamine B assay; conditions: SW-620, 48 h, read-out: Activity
Method in brief: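 Single-dose NCI-60 test at 10 µM. Cells were grown in RPMI 1640 with 5% FBS and 2 mM L-glutamine, preincubated 24 h, with T0 plates TCA-fixed. Exposure was 48 h at 37 °C, 5% CO2. Cells were fixed with cold TCA (final 10%, 4 °C, 60 min), stained with SRB and read at 515 nm. Percent growth was taken relative to T0 and untreated control; negative values denote cell kill.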

A549 = test: Growth inhibition of human A549/ATCC cells after 48 hrs by sulforhodamine B assay; conditions: A549, 48 h; method in brief: as §2
Malme-3M = test: Growth inhibition of human MALME-3M cells assessed as cell growth at 10 uM after 48 hrs by sulforhodamine B assay; conditions: read-out: Activity; method in brief: as §3
MDA-MB-435 [10] = test: Growth inhibition of human MDA-MB-435 cells after 48 hrs by sulforhodamine B assay; conditions: MDA-MB-435, 48 h; method in brief: as §1

CC(C)=CCC/C(C)=C/CC/C(C)=C/CC[C@]1(C)CCc2c3c(c(C)c(C)c2O1)OCN(CCCCCCO)C3
GI50 (MDA-MB-468 [1]): 2610 nM
GI50 (RXF 393): 2300 nM
GI50 [2]: 3040 nM
growth at 10 µM (MDA-MB-468 [3]): -46.7%
GI50 (IGROV-1): 2690 nM
growth at 10 µM (MOLT-4): -18.4%
GI50 (SN12C): 2500 nM
growth at 10 µM (MDA-MB-435 [4]): 22.1%
GI50 (SK-MEL-5): 2880 nM
growth at 10 µM (PC-3): 51%
growth at 10 µM (BT-549): 119%
growth at 10 µM (OVCAR-5 [5]): 39%
GI50 (COLO 205): 2830 nM
growth at 10 µM [6]: 90.4%
GI50 (786-0): 2790 nM
growth at 10 µM (DU-145): 77%
GI50 (A498): 2590 nM
GI50 (MCF7): 2730 nM
GI50 (HOP-62): 2700 nM
GI50 (OVCAR-5 [7]): 2760 nM
growth at 10 µM (SF-268 [8]): 26%
GI50 (SF-268 [9]): 2810 nM
growth at 10 µM (SW-620): -29.4%
GI50 (A549): 3090 nM
growth at 10 µM (Malme-3M): 85.7%
GI50 (MDA-MB-435 [10]): 2950 nM

CC(C)=CCC/C(C)=C/CC/C(C)=C/CC[C@]1(C)CCc2c3c(cc(C)c2O1)OCN(CCCCCCO)C3
GI50 (MDA-MB-468 [1]): 629 nM
GI50 (RXF 393): 546 nM
GI50 [2]: 814 nM
growth at 10 µM (MDA-MB-468 [3]): -84.5%
GI50 (IGROV-1): 1280 nM
growth at 10 µM (MOLT-4): -42.9%
GI50 (SN12C): 2060 nM
growth at 10 µM (MDA-MB-435 [4]): -48.1%
GI50 (SK-MEL-5): 2500 nM
growth at 10 µM (PC-3): -31.4%
growth at 10 µM (BT-549): 41.6%
growth at 10 µM (OVCAR-5 [5]): 33.4%
GI50 (COLO 205): 717 nM
growth at 10 µM [6]: 29.8%
GI50 (786-0): 1740 nM
growth at 10 µM (DU-145): 10.7%
GI50 (A498): 4880 nM
GI50 (MCF7): 579 nM
GI50 (HOP-62): 877 nM
GI50 (OVCAR-5 [7]): 2550 nM
growth at 10 µM (SF-268 [8]): -80.2%
GI50 (SF-268 [9]): 1180 nM
growth at 10 µM (SW-620): -66.3%
GI50 (A549): 607 nM
growth at 10 µM (Malme-3M): -50.2%
GI50 (MDA-MB-435 [10]): 967 nM

Source: ChEMBL document CHEMBL2380254, “Optimization of tocotrienols as antiproliferative and antimigratory leads” (Eur J Med Chem, 2013)
